This note sets out measurements from ChEMBL document CHEMBL2034908, “Isoxazolo(aza)naphthoquinones: a new class of cytotoxic Hsp90 inhibitors” (Eur J Med Chem, 2012).

The target of assay [1] is T1, Heat shock protein HSP90 (Homo sapiens) (UniProt P07900+P08238). Kind of assay: Inhibition of Hsp90 in human A431 cells assessed as down-regulation of EGFR expression after 24 hrs by Western blotting analysis. It counts as cell-based. To be noted: A-431. The gist of the method: (§1)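 Cells were treated 24 h with drug freshly made in DMSO and diluted in medium with 10% FBS. Where a single level was used, it was 22 nM. Lysates: cells rinsed twice in ice-cold PBS with 0.1 mM orthovanadate, then lysed in hot sample buffer. Protein was quantified by BCA, run on SDS-PAGE and blotted to nitrocellulose. Detection used HRP secondary antibodies and chemiluminescence, with actin as loading control.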

Assay [2] deals with T1, Heat shock protein HSP90 (Homo sapiens). Kind of assay: Inhibition of Hsp90 in human A431 cells assessed as down-regulation of Akt expression after 24 hrs by Western blotting analysis. To be noted: A-431. It is filed as cell-based. The gist of the method:
as §1

The nature of assay [3]: Binding affinity to Hsp90 after 4 hrs by GM-FITC based fluorescence polarization assay. Summed up:
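Commercial Hsp90 at 30 nM was mixed with GM-FITC tracer at 5 nM and serially diluted compound. Buffer: 20 mM HEPES(K) pH 7.3, 50 mM KCl, 5 mM MgCl2, 20 mM Na2MoO4, 0.01% NP40, with fresh 0.1 mg/ml bovine gamma globulin and 2 mM DTT. Shaken 4 h at 4 °C, then FP read in mP. IC50 is the concentration displacing 50% of tracer, from triplicate wells by nonlinear least-squares fit.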
Background: Polarisation of emitted light reports the rotation of a fluorescent probe.

For assay [4], the target named is T1, Heat shock protein HSP90 (Homo sapiens). Kind of assay: Inhibition of Hsp90 in human A431 cells assessed as up-regulation of Hsp70 in human A431 cells after 24 hrs by Western blotting analysis. It is filed as cell-based. To be noted: A-431. Summed up:
as §1

The test system of assay [5] is A-431. Description: Cytotoxicity against human A431 cells after 72 hrs. It counts as functional, cell-based. The conditions noted are these: A-431, 72 h.
The subject of the next assay is NCI-H460. Kind of assay: Cytotoxicity against human NCI-H460 cells after 72 hrs. It is filed as functional, cell-based. To be noted: NCI-H460, 72 h. The gist of the method:
(§2)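 Compounds were dissolved fresh in DMSO and diluted in culture medium. Cells were exposed for 72 h at 37 °C in medium with 10% heat-inactivated FBS under 5% CO2. IC50 reported ± SD. STO cells were grown in 50/50 DMEM-Ham's F12 with 10% FBS and 2 mM L-Gln.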

In assay [6] the target is T1, Heat shock protein HSP90 (Homo sapiens). Kind of assay: Inhibition of Hsp90 in human A431 cells assessed as down-regulation of survivin expression after 24 hrs by Western blotting analysis. It counts as cell-based. The conditions noted are these: A-431. Summed up:
as §1
A general note: Immunoblotting shows a protein as a band on a membrane.

The nature of assay [7]: Cytotoxicity against human STO cells after 72 hrs. It counts as functional, cell-based. The gist of the method: as §2
Assay [8] has as its target T1, Heat shock protein HSP90 (Homo sapiens). Description: Inhibition of Hsp90 in human A431 cells assessed as down-regulation of Cdk4 expression after 24 hrs by Western blotting analysis. It counts as cell-based. To be noted: A-431. Summed up: as §1
For assay [9] the target is unchanged. Kind of assay: Inhibition of Hsp90 in human STO cells assessed as down-regulation of Raf expression at 22 nM after 24 hrs by Western blotting analysis. It counts as cell-based. Summed up: as §1
For assay [10], the system named is A-431. Kind of assay: Antitumor activity against human A431 cells xenografted in athymic nude Swiss mouse assessed as tumor growth inhibition at 10 mg/kg, po qd for 4 days per week for 3 weeks. It counts as functional. To be noted: read-out: GI. The gist of the method:
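Female athymic Swiss nude mice, 8–10 weeks old, bearing A431 squamous carcinoma xenografts. Drug dissolved in physiologic saline and given orally at 10 mg/kg, qdx4d/week for 3 weeks. Dosing started when tumours were just palpable. Tumour growth inhibition was assessed.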
For orientation: In xenograft studies the graft and the host belong to different species.

Assay [11] has as its target T1, Heat shock protein HSP90 (Homo sapiens). Kind of assay: Inhibition of Hsp90 in human A431 cells assessed as down-regulation of Raf expression at 22 nM after 24 hrs by Western blotting analysis. It is filed as cell-based. To be noted: A-431. The gist of the method:
as §1

Assay [12] has the same target. Description: Inhibition of Hsp90 in human STO cells assessed as down-regulation of Cdk4 expression at 22 nM after 24 hrs by Western blotting analysis. It is filed as cell-based. Summed up: as §1
Assay [13] has the same target. Kind of assay: Inhibition of Hsp90 in human A431 cells assessed as down-regulation of survivin expression at 22 nM after 24 hrs by Western blotting analysis. To be noted: A-431. It counts as cell-based. The gist of the method:
as §1

Assay [14] has the same target. Kind of assay: Inhibition of Hsp90 in human A431 cells assessed as down-regulation of Cdk4 expression at 22 nM after 24 hrs by Western blotting analysis. It counts as cell-based. To be noted: A-431. Summed up: as §1
Assay [15] has the same target. Kind of assay: Inhibition of Hsp90 in human STO cells assessed as down-regulation of survivin expression at 22 nM after 24 hrs by Western blotting analysis. It counts as cell-based. Summed up: as §1
For assay [16] the target is unchanged. Description: Inhibition of Hsp90 in human A431 cells assessed as down-regulation of EGFR expression at 22 nM after 24 hrs by Western blotting analysis. It counts as cell-based. The conditions noted are these: A-431. The gist of the method: as §1

SMILES strings stand for the structures. The source made the active and inactive calls. The rule behind the calls is not given here.

Regarding `Cl.O=C1c2ccncc2C(=O)c2c(-c3ccc(OCCN4CCOCC4)cc3)noc21`, the inhibition result in assay [1], in assay [2], in assay [4], in [6] and in assay [8] was “Dose-dependent effect” throughout. Moreover, the IC50 (as a rule, the concentration at which inhibition is half-maximal) in assay [3] was less than 0.005 µM; in the assay on A-431 [5], 0.02 µM; in the assay with NCI-H460, 0.041 µM; in assay [7] it was 0.054 µM. For the same compound, the pIC50 (in general, −log10 of the IC50, conventionally taken in molar units) in assay [3] is on record as 8.47.
As to `O=C1c2ccccc2C(=O)c2c(-c3cc[n+](Cc4ccccc4)cc3)noc21.[Br-]`, the inhibition entry in assay [9], in [11], in assay [12], in [13], in [14] and in assay [15] was “Active” each time. Moreover, the inhibition entry in assay [16] is “Active”. The inhibition in vivo at 10 mg/kg in the assay with A-431 [10] was 50%. Moreover, the IC50 in assay [3] amounted to 0.034 µM; with A-431 [5], 0.0016 µM; with NCI-H460, 0.018 µM; in assay [7] it was 0.0022 µM. In assay [3], this compound returned a pIC50 of 7.47. Moreover, the inhibition entry in assay [4] was “Dose-dependent effect”.
